Test results taken from ChEMBL document CHEMBL1777788, “Synthesis and in vitro antimicrobial activities of new (cyano-NNO-azoxy)pyrazole derivatives” (2011).
Values after ≈ are worked out from the molar mass of the structure shown.

Legend:
Type in all cases: functional
Candida albicans [1] = assay: Antimicrobial activity against Candida albicans isolate 47 after 48 hrs by microdilution broth method; details: isolate 47, 48 h
Outline: (§1)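 Yeasts were grown overnight on Sabouraud dextrose agar at 35°C, suspended in water, and adjusted at 530 nm to McFarland 0.5 (approximately 1-5 x 10^6 CFU/ml). They were then diluted 1:100 and 1:20 in RPMI 1640 with 0.165 M MOPS and 2% glucose. Compound in DMSO was tested at ten concentrations, 0.25–256 mg/L, with incubation at 35°C. At 48 h, MIC was read spectrophotometrically as 50% turbidity reduction versus growth control.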

Candida parapsilosis [2] = assay: Antimicrobial activity against Candida parapsilosis ATCC 22019 after 48 hrs by microdilution broth method; details: Lodderomyces parapsilosis, ATCC 22019, 48 h; outline: as §1
Pichia kudriavzevii [3] = assay: Antimicrobial activity against Candida krusei isolate 43 after 48 hrs by microdilution broth method
Candida albicans [4] = assay: Antimicrobial activity against Candida albicans ATCC 90028 after 48 hrs by microdilution broth method; details: ATCC 90028, 48 h
Outline: (§2)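 Yeasts grown overnight on Sabouraud dextrose agar at 35°C, suspended in sterile water, and adjusted to McFarland 0.5 at 530 nm (about 1-5 x 10^6 CFU/ml), then diluted 1:100 and 1:20 in RPMI 1640 with 0.165 M MOPS and 2% glucose. Compound in DMSO tested at ten concentrations, 0.25-256 mg/L, at 35°C. MIC read spectrophotometrically at 48 h as 50% turbidity reduction versus growth control.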

Candida parapsilosis [5] = assay: Antimicrobial activity against Candida parapsilosis isolate 26 after 48 hrs by microdilution broth method; details: Lodderomyces parapsilosis, isolate 26, 48 h; outline: as §1
[6] = system: Cryptococcus deneoformans; assay: Antimicrobial activity against Cryptococcus neoformans var. neoformans isolate 25 after 48 hrs by microdilution broth method; details: isolate 25, 48 h; outline: as §1
Candida albicans [7] = assay: Antimicrobial activity against Candida albicans isolate 48 after 48 hrs by microdilution broth method; details: isolate 48, 48 h; outline: as §1
Candida tropicalis [8] = assay: Antimicrobial activity against Candida tropicalis isolate 15 after 48 hrs by microdilution broth method; details: isolate 15, 48 h; outline: as §1
Candida tropicalis [9] = assay: Antimicrobial activity against Candida tropicalis isolate 33 after 48 hrs by microdilution broth method; details: isolate 33, 48 h; outline: as §1
Nakaseomyces glabratus [10] = assay: Antimicrobial activity against Candida glabrata isolate 30 after 48 hrs by microdilution broth method; outline: as §1
Pichia kudriavzevii [11] = assay: Antimicrobial activity against Candida krusei ATCC 6258 after 48 hrs by microdilution broth method; details: ATCC 6258, 48 h
Candida albicans [12] = assay: Antimicrobial activity against Candida albicans isolate 31 after 48 hrs by microdilution broth method; details: isolate 31, 48 h; outline: as §1
Nakaseomyces glabratus [13] = assay: Antimicrobial activity against Candida glabrata isolate 46 after 48 hrs by microdilution broth method; outline: as §1
[14] = system: Cryptococcus deneoformans; assay: Antimicrobial activity against Cryptococcus neoformans var. neoformans isolate 30 after 48 hrs by microdilution broth method; details: isolate 30, 48 h; outline: as §1
Nakaseomyces glabratus [15] = assay: Antimicrobial activity against Candida glabrata isolate 32 after 48 hrs by microdilution broth method; details: isolate 32, 48 h; outline: as §1
[16] = system: Cryptococcus deneoformans; assay: Antimicrobial activity against Cryptococcus neoformans var. neoformans isolate 14 after 48 hrs by microdilution broth method; details: isolate 14, 48 h; outline: as §1
Candida parapsilosis [17] = assay: Antimicrobial activity against Candida parapsilosis isolate 39 after 48 hrs by microdilution broth method; details: Lodderomyces parapsilosis, isolate 39, 48 h; outline: as §2
Pichia kudriavzevii [18] = assay: Antimicrobial activity against Candida krusei isolate 31 after 48 hrs by microdilution broth method; details: isolate 31, 48 h; outline: as §1
Nakaseomyces glabratus [19] = assay: Antimicrobial activity against Candida glabrata isolate 49 after 48 hrs by microdilution broth method; outline: as §1
[20] = system: Cryptococcus deneoformans; assay: Antimicrobial activity against Cryptococcus neoformans var. neoformans isolate 27 after 48 hrs by microdilution broth method; details: isolate 27, 48 h; outline: as §1
Candida tropicalis [21] = assay: Antimicrobial activity against Candida tropicalis isolate 11 after 48 hrs by microdilution broth method; details: isolate 11, 48 h; outline: as §1
Candida parapsilosis [22] = assay: Antimicrobial activity against Candida parapsilosis isolate 19 after 48 hrs by microdilution broth method; details: Lodderomyces parapsilosis, isolate 19, 48 h; outline: as §1
Pichia kudriavzevii [23] = assay: Antimicrobial activity against Candida krusei isolate 48 after 48 hrs by microdilution broth method
Candida tropicalis [24] = assay: Antimicrobial activity against Candida tropicalis isolate 22 after 48 hrs by microdilution broth method; details: isolate 22, 48 h; outline: as §1
Candida parapsilosis [25] = assay: Antimicrobial activity against Candida parapsilosis isolate 44 after 48 hrs by microdilution broth method; details: Lodderomyces parapsilosis, isolate 44, 48 h; outline: as §1
Candida albicans [26] = assay: Antimicrobial activity against Candida albicans isolate 41 after 48 hrs by microdilution broth method; details: isolate 41, 48 h; outline: as §1

Row | Compound | MIC (Candida albicans [1]) [µg/mL] | MIC (Candida parapsilosis [2]) [µg/mL] | MIC (Pichia kudriavzevii [3]) [µg/mL] | MIC (Candida albicans [4]) [µg/mL] | MIC (Candida parapsilosis [5]) [µg/mL] | MIC [6] [µg/mL] | MIC (Candida albicans [7]) [µg/mL] | MIC (Candida tropicalis [8]) [µg/mL] | MIC (Candida tropicalis [9]) [µg/mL] | MIC (Candida albicans [12]) [µg/mL] | MIC (Nakaseomyces glabratus [13]) [µg/mL] | MIC [14] [µg/mL] | MIC (Nakaseomyces glabratus [15]) [µg/mL] | MIC [16] [µg/mL] | MIC (Candida parapsilosis [17]) [µg/mL] | MIC (Pichia kudriavzevii [18]) [µg/mL] | MIC [20] [µg/mL] | MIC (Candida tropicalis [21]) [µg/mL] | MIC (Candida parapsilosis [22]) [µg/mL] | MIC (Candida tropicalis [24]) [µg/mL] | other results
1 | Cc1ccc(S(=O)(=O)/N=[N+](\[O-])c2c(-c3cccs3)nn(C)c2C)cc1 | > 128 | > 128 | > 128 | > 128 | > 128 | 128 (≈ 340 µM) | > 128 | > 128 | > 128 | > 128 | > 128 | 128 (≈ 340 µM) | > 128 | 64 (≈ 170 µM) | > 128 | > 128 | 64 (≈ 170 µM) | > 128 | > 128 | > 128 | MIC (Nakaseomyces glabratus [10]): > 128 µg/mL; MIC (Pichia kudriavzevii [11]): > 128 µg/mL; MIC (Nakaseomyces glabratus [19]): > 128 µg/mL; MIC (Pichia kudriavzevii [23]): > 128 µg/mL
2 | C[C@@H]1[C@H](O)[C@@H](C)/C=C/C=C/C=C/C=C/C=C/C=C/C=C/[C@H](O[C@@H]2O[C@H](C)[C@@H](O)[C@H](N)[C@@H]2O)C[C@@H]2O[C@](O)(C[C@@H](O)C[C@@H](O)[C@H](O)CC[C@@H](O)C[C@@H](O)CC(=O)O[C@H]1C)C[C@H](O)[C@H]2C(=O)O [AMPHOTERICIN B] | 1 (≈ 1.08 µM) | 1 (≈ 1.08 µM) | – | 0.5 (≈ 0.541 µM) | 0.5 (≈ 0.541 µM) | 0.5 (≈ 0.541 µM) | 0.5 (≈ 0.541 µM) | 1 (≈ 1.08 µM) | 1 (≈ 1.08 µM) | 0.5 (≈ 0.541 µM) | 1 (≈ 1.08 µM) | 0.5 (≈ 0.541 µM) | 0.5 (≈ 0.541 µM) | 0.25 (≈ 0.271 µM) | 0.5 (≈ 0.541 µM) | 0.5 (≈ 0.541 µM) | 0.12 (≈ 0.13 µM) | 1 (≈ 1.08 µM) | 0.5 (≈ 0.541 µM) | 0.5 (≈ 0.541 µM) | MIC (Candida parapsilosis [25]): 0.5 µg/mL (≈ 0.541 µM); MIC (Candida albicans [26]): 0.5 µg/mL (≈ 0.541 µM); MIC (Nakaseomyces glabratus [19]): 0.5 µg/mL (≈ 0.541 µM)
3 | OC(Cn1cncn1)(Cn1cncn1)c1ccc(F)cc1F [FLUCONAZOLE] | 0.25 (≈ 0.816 µM) | 2 (≈ 6.53 µM) | 64 (≈ 209 µM) | 0.12 (≈ 0.392 µM) | 1 (≈ 3.27 µM) | 2 (≈ 6.53 µM) | 0.12 (≈ 0.392 µM) | 1 (≈ 3.27 µM) | 1 (≈ 3.27 µM) | 0.25 (≈ 0.816 µM) | 16 (≈ 52.2 µM) | 4 (≈ 13.1 µM) | > 256 | 0.5 (≈ 1.63 µM) | 1 (≈ 3.27 µM) | 32 (≈ 104 µM) | 2 (≈ 6.53 µM) | 1 (≈ 3.27 µM) | 1 (≈ 3.27 µM) | 2 (≈ 6.53 µM) | MIC (Candida parapsilosis [25]): 2 µg/mL (≈ 6.53 µM); MIC (Candida albicans [26]): 0.12 µg/mL (≈ 0.392 µM); MIC (Pichia kudriavzevii [11]): 32 µg/mL (≈ 104 µM); MIC (Pichia kudriavzevii [23]): 32 µg/mL (≈ 104 µM)
4 | CC[C@@H]([C@H](C)O)n1ncn(-c2ccc(N3CCN(c4ccc(OC[C@@H]5CO[C@@](Cn6cncn6)(c6ccc(F)cc6F)C5)cc4)CC3)cc2)c1=O [POSACONAZOLE] | 0.016 (≈ 0.0228 µM) | 0.12 (≈ 0.171 µM) | 0.5 (≈ 0.713 µM) | 0.008 (≈ 0.0114 µM) | 0.03 (≈ 0.0428 µM) | 0.06 (≈ 0.0856 µM) | 0.008 (≈ 0.0114 µM) | 0.25 (≈ 0.357 µM) | 0.12 (≈ 0.171 µM) | 0.008 (≈ 0.0114 µM) | 1 (≈ 1.43 µM) | 0.12 (≈ 0.171 µM) | > 8 | 0.03 (≈ 0.0428 µM) | 0.06 (≈ 0.0856 µM) | 0.25 (≈ 0.357 µM) | 0.06 (≈ 0.0856 µM) | 0.12 (≈ 0.171 µM) | 0.03 (≈ 0.0428 µM) | 0.25 (≈ 0.357 µM) | MIC (Candida parapsilosis [25]): 0.03 µg/mL (≈ 0.0428 µM); MIC (Candida albicans [26]): 0.016 µg/mL (≈ 0.0228 µM); MIC (Nakaseomyces glabratus [10]): 0.5 µg/mL (≈ 0.713 µM); MIC (Pichia kudriavzevii [11]): 0.25 µg/mL (≈ 0.357 µM); MIC (Nakaseomyces glabratus [19]): 0.25 µg/mL (≈ 0.357 µM); MIC (Pichia kudriavzevii [23]): 0.25 µg/mL (≈ 0.357 µM)
5 | C[C@@H](c1ncncc1F)[C@](O)(Cn1cncn1)c1ccc(F)cc1F [VORICONAZOLE] | 0.008 (≈ 0.0229 µM) | 0.06 (≈ 0.172 µM) | 0.5 (≈ 1.43 µM) | 0.008 (≈ 0.0229 µM) | < 0.008 | 0.016 (≈ 0.0458 µM) | < 0.008 | 0.06 (≈ 0.172 µM) | < 0.008 | < 0.008 | 0.25 (≈ 0.716 µM) | 0.016 (≈ 0.0458 µM) | 4 (≈ 11.5 µM) | < 0.008 | 0.016 (≈ 0.0458 µM) | 0.12 (≈ 0.344 µM) | 0.016 (≈ 0.0458 µM) | 0.12 (≈ 0.344 µM) | 0.008 (≈ 0.0229 µM) | 0.06 (≈ 0.172 µM) | MIC (Candida parapsilosis [25]): 0.016 µg/mL (≈ 0.0458 µM); MIC (Candida albicans [26]): < 0.008 µg/mL; MIC (Nakaseomyces glabratus [10]): 0.25 µg/mL (≈ 0.716 µM); MIC (Pichia kudriavzevii [11]): 0.25 µg/mL (≈ 0.716 µM); MIC (Nakaseomyces glabratus [19]): 0.12 µg/mL (≈ 0.344 µM); MIC (Pichia kudriavzevii [23]): 0.25 µg/mL (≈ 0.716 µM)
